Data taken from ChEMBL document CHEMBL1129461 (J Med Chem, 1996).

Legend:
[1] = molecular target: T1, Protein kinase C beta type (Homo sapiens, UniProt P05771); assay: Evaluated against recombinant human Protein kinase C beta 1
Summary of the method: (§1)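 Recombinant human PKC isozymes expressed in SF9 cells via baculovirus, partly purified (50–90%). 32P transfer from 30 μM [32P]ATP to 200 μg/mL histone IIIS in 20 mM Hepes pH 7.5, 10 mM MgCl2, EGTA, CaCl2, phosphatidylserine, and diacylglycerol at the isozyme-dependent level giving half-maximal activation. 10 min at 30 °C, TCA stop, filter counting. No-lipid background subtracted.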

[2] = molecular target: T1, Protein kinase C beta type; assay: Evaluated against recombinant human Protein kinase C beta 2; summary of the method: as §1
[3] = molecular target: Protein kinase C gamma type (Homo sapiens, UniProt P05129); assay: Evaluated against recombinant human Protein kinase C gamma; summary of the method: as §1
[4] = molecular target: Protein kinase C delta type (Homo sapiens, UniProt Q05655); assay: Evaluated against recombinant human Protein kinase C delta; summary of the method: as §1
Chain of Protein kinase C delta type (Q05655 whole entry): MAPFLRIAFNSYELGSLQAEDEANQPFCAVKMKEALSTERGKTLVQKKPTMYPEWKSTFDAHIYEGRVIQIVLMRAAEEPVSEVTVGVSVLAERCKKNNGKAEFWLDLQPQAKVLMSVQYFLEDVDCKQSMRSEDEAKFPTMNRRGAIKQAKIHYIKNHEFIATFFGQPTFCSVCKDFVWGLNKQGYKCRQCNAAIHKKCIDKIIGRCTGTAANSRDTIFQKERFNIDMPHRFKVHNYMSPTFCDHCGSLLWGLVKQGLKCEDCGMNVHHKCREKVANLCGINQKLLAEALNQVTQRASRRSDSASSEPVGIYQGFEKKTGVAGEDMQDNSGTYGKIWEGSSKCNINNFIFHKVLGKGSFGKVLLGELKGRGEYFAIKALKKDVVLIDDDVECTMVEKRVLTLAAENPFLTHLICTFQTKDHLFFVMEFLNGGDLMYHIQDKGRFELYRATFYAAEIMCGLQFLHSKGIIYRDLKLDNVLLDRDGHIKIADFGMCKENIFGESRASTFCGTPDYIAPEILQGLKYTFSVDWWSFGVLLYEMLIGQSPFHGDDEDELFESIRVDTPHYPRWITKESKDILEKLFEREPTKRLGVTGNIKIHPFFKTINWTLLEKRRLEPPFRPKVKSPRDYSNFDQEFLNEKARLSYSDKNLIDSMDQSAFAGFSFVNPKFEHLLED

[5] = molecular target: Protein kinase C alpha type (Homo sapiens, UniProt P17252); assay: Evaluated against recombinant human Protein kinase C alpha; summary of the method: as §1
[6] = molecular target: T2, Protein kinase C epsilon type (Homo sapiens, UniProt Q02156); assay: Evaluated against recombinant human Protein kinase C epsilon; summary of the method: as §1
T2 sequence (Q02156 whole entry): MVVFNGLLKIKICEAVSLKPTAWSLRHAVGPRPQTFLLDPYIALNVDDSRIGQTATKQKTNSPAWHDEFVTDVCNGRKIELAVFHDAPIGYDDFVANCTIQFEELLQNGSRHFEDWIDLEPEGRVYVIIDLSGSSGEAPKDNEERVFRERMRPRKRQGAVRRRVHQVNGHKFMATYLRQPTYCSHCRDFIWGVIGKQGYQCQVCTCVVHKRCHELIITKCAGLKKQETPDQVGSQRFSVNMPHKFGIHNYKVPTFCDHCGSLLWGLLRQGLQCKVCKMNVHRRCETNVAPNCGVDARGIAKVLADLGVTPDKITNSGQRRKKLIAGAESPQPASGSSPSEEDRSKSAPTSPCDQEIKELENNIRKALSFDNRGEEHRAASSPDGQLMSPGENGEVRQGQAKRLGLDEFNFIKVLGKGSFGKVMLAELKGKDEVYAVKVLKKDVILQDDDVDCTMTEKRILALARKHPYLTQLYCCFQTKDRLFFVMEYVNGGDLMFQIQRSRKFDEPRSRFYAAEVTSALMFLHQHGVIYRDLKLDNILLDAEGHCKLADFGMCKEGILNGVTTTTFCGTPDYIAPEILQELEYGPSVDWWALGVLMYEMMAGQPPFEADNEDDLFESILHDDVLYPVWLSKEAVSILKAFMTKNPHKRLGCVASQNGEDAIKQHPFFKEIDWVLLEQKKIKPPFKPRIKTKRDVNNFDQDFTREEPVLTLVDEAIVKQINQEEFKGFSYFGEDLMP

[7] = molecular target: T3, Protein kinase C eta type (Homo sapiens, UniProt P24723); assay: Evaluated against recombinant human Protein kinase C eta; summary of the method: as §1
T3 sequence (P24723 whole entry): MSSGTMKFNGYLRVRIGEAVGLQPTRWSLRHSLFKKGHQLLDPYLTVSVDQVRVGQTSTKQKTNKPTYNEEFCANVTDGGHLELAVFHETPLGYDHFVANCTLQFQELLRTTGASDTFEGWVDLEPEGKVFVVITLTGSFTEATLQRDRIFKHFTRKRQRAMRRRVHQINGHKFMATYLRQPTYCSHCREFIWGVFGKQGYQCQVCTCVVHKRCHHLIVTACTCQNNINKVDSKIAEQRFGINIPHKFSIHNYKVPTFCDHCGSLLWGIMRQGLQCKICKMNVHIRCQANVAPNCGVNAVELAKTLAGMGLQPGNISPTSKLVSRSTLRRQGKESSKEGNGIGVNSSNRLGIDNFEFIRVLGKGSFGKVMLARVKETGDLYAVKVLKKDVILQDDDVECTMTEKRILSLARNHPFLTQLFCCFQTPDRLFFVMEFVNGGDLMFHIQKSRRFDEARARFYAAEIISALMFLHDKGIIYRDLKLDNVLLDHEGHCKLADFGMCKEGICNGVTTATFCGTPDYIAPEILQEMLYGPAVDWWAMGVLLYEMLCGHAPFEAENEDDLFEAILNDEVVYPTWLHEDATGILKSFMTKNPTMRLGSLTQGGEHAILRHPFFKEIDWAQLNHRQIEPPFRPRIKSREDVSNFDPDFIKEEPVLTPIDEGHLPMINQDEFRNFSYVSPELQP

[8] = Evaluated against bovine heart Protein Kinase A (PKA)
[9] = molecular target: T3, Protein kinase C eta type; assay: Inhibition of recombinant human Protein kinase C eta; summary of the method: as §1
[10] = Inhibition of rat brain Casein kinase II
Summary of the method: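 Casein kinase II isolated from rat brain homogenate; 20 mM Tris-HCl pH 7.5, 5 mM NaF, casein substrate, 10 mM MgCl2, 30 μM [γ-32P]ATP, inhibitor in DMSO. Room temperature 10 min, stopped with ice-cold TCA plus BSA; precipitate filtered onto glass fiber and β-counted.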

[11] = Inhibition of rat brain Ca 2+/Calmodulin dependent kinase
Summary of the method: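 Ca2+/calmodulin kinase isolated from rat brain homogenate; 50 mM Tris-HCl pH 7.5, 5 mM β-mercaptoethanol, 400 μM EGTA, 700 μM CaCl2, 10 mM MgCl2, 200 μg/mL histone type HA, 30 μM [γ-32P]ATP, inhibitor in DMSO. Room temperature 10 min, ice-cold TCA plus BSA stop, precipitate filtered and β-counted.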

[12] = molecular target: Proto-oncogene tyrosine-protein kinase Src (Homo sapiens, UniProt P12931); assay: Inhibition of src Protein Tyrosine Kinase
Chain of Proto-oncogene tyrosine-protein kinase Src (P12931 2-536 limits assumed): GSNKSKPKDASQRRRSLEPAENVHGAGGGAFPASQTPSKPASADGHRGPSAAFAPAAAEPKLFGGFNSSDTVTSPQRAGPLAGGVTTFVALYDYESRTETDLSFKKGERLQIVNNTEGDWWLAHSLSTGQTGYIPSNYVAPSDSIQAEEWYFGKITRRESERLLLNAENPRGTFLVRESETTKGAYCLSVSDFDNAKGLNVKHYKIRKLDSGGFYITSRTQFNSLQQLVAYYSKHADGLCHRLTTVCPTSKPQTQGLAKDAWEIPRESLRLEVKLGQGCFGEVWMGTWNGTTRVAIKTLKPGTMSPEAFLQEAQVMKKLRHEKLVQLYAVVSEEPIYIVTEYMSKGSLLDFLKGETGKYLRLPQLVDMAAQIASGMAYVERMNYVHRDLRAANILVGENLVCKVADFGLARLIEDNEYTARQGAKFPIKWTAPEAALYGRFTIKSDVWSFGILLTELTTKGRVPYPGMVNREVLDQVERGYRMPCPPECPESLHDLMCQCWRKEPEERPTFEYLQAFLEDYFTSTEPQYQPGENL
Summary of the method: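 p60src tyrosine kinase with Raytide peptide substrate, run by the supplier's protocol except that Triton X-100 replaced Brij 35.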

T1 sequence (P05771 whole entry): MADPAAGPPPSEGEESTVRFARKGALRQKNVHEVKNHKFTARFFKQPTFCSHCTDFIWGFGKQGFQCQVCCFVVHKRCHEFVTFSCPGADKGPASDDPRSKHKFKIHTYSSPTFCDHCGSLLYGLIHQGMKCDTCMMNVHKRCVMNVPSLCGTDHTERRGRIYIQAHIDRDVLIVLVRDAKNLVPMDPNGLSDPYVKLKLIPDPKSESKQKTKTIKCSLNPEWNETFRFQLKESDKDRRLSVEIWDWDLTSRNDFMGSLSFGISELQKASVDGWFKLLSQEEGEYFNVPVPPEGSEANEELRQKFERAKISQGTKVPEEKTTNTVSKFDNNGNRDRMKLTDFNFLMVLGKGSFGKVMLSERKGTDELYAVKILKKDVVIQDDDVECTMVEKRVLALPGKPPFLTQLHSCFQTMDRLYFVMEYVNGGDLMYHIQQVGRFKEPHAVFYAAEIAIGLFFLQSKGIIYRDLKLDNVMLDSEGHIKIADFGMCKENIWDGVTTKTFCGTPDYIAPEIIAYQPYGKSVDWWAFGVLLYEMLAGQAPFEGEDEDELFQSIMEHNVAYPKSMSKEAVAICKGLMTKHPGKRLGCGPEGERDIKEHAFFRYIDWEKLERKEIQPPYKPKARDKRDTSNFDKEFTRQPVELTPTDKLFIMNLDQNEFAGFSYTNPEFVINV

SMILES	IC50 [1] [nM]	IC50 [2] [nM]	IC50 [3] [nM]	IC50 [4] [nM]	IC50 [5] [nM]	IC50 [6] [nM]	IC50 [7] [nM]	IC50 [8] [nM]	IC50 [9] [nM]	IC50 [10] [nM]	IC50 [11] [nM]	IC50 [12] [nM]
O=C(OC[C@H](Cc1ccc(O)cc1)NS(=O)(=O)c1ccccc1)c1cc(O)c(C(=O)c2c(O)cccc2C(=O)O)c(O)c1	230	20	2600	30	1900	2300	20	> 50000				
O=C(OCC(NS(=O)(=O)c1ccccc1)c1ccc(O)cc1)c1cc(O)c(C(=O)c2c(O)cccc2C(=O)O)c(O)c1 (stereo not drawn)	11000	2800	4800	1900	> 50000	> 50000		> 50000	3300			
CC(CCc1ccc(O)cc1)OC(=O)c1cc(O)c(C(=O)c2c(O)cccc2C(=O)O)c(O)c1 (stereo not drawn)	40	30	250	30	410	280	20	> 50000		> 50000	> 50000	
O=C(NC1CNCCCC1OC(=O)c1cc(O)c(C(=O)c2c(O)cccc2C(=O)O)c(O)c1)c1ccc(O)cc1 (racemic)	30	30	30	23	67		20	60				
COC(=O)c1cccc(O)c1C(=O)c1c(O)cc(C(=O)OC2CCCC2Cc2ccc(O)cc2)cc1O (stereo not drawn)	100	90	1700	50	1400	4500	40	> 50000				
O=C(OC1CNCC1Cc1ccc(O)cc1)c1cc(O)c(C(=O)c2c(O)cccc2C(=O)O)c(O)c1 (stereo not drawn)	10	30	40	5	260	1800	20					
O=C(OC1CCCC1Oc1ccc(O)cc1)c1cc(O)c(C(=O)c2c(O)cccc2C(=O)O)c(O)c1 (stereo not drawn)	20	20	250	20	220	240	10	> 50000				
O=C(OCCCc1ccc(O)cc1)c1cc(O)c(C(=O)c2c(O)cccc2C(=O)O)c(O)c1	210	270	830	130	1900	4100	< 50	> 50000				
O=C(NCCOC(=O)c1cc(O)c(C(=O)c2c(O)cccc2C(=O)O)c(O)c1)c1ccc(O)cc1	4500	7500	6600	410	11000	13000	230	8400				
O=C(OC[C@@H](Cc1ccc(O)cc1)NS(=O)(=O)c1ccccc1)c1cc(O)c(C(=O)c2c(O)cccc2C(=O)O)c(O)c1	30	7	470	3	210	460	3	> 50000				
O=C(OCC(Cc1ccc(O)cc1)NS(=O)(=O)c1ccccc1)c1cc(O)c(C(=O)c2c(O)cccc2C(=O)O)c(O)c1 (stereo not drawn)	220	30	220	40	110	320	20	> 50000		> 50000	32000	> 12500
COC(=O)c1cccc(O)c1C(=O)c1c(O)cc(C(=O)OC2CNCC2Cc2ccc(O)cc2)cc1O (stereo not drawn)	110	250	380	100	2200		500					
COC(=O)c1cccc(O)c1C(=O)c1c(O)cc(C(=O)OCCCc2ccc(O)cc2)cc1O	460	750	4100	300	7800		170					
